Series [1] in a line: Metabolic stability in human liver microsomes after 30 mmins. The note with it: read-out: Stability. It is filed as ADME, Microsome. In outline: (§1)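 Hepatic microsomes (human or mouse) are incubated with compound for 30 min. The read-out is % of parent remaining. Values are means of n = 2.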
On the technique in general: Liver microsomes are vesicles of endoplasmic reticulum, rich in cytochrome P450 enzymes.

Series [2] in a line: Metabolic stability in mouse liver microsomes after 30 mmins. In kind it is ADME, Microsome. The note with it: read-out: Stability. In outline:
as §1

Series [3] concerns the target T1, Melanin-concentrating hormone receptor 1 (Homo sapiens, UniProt Q99705). Briefly: Displacement of [125I]MCH from human recombinant MCH1R expressed on CHOK1 cell membrane. In kind it is cell membranes, CHO-K1. A digest of the protocol:
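Competition binding with [125I]MCH on membranes of CHO-K1 cells expressing human recombinant MCH-1R. Inhibition of radioligand binding is measured. Values are means of n = 2.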
On the technique in general: Displacement assays read how much labelled ligand stays bound in the presence of the test substance.

The target in series [4] is Delta-type opioid receptor (Homo sapiens, UniProt P41143). The series can be described thus: Inhibition of delta-type opioid receptor.
Sequence of Delta-type opioid receptor (P41143 whole entry): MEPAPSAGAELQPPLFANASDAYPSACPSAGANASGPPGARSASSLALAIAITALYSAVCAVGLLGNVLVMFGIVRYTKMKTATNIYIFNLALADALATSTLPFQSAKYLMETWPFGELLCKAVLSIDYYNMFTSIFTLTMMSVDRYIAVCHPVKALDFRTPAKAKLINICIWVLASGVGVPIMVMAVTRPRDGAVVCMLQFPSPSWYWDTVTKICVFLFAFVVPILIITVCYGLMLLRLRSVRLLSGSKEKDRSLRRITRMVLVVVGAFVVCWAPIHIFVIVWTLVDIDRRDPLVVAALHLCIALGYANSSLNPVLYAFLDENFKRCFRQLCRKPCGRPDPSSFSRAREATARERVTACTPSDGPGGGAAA
Series [5] deals with Kappa-type opioid receptor (Homo sapiens, UniProt P41145). The series can be described thus: Inhibition of kappa-type opioid receptor.
Sequence of Kappa-type opioid receptor (P41145 whole entry): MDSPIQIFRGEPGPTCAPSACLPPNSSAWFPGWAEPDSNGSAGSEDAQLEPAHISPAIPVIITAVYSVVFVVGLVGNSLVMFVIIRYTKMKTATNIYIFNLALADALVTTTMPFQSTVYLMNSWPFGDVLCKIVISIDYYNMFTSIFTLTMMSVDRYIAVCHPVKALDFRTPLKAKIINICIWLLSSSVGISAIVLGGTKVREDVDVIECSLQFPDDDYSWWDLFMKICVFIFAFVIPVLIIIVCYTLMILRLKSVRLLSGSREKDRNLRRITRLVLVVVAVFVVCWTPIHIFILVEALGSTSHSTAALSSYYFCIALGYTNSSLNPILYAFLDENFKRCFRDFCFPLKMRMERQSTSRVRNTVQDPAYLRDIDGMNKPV
The target of series [6] is Adenosine receptor A2a (Homo sapiens, UniProt P29274). The series can be described thus: Inhibition of adenosine receptor A2A.
Sequence of Adenosine receptor A2a (P29274 whole entry): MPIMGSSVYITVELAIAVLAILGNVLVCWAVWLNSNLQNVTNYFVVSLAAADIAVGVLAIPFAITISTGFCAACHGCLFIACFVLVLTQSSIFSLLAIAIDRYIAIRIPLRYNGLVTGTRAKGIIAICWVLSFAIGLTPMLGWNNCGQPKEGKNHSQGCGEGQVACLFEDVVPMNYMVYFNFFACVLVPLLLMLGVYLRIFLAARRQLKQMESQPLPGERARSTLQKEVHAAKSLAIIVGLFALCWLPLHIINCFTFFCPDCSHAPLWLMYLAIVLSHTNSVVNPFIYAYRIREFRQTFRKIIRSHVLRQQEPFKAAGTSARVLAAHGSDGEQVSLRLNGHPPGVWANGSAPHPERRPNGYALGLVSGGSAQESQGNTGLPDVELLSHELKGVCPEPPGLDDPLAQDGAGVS
Series [7] concerns the target Histamine H2 receptor (Homo sapiens, UniProt P25021). The series can be described thus: Inhibition of histamine H2 receptor.
For series [8], the target named is Mu-type opioid receptor (Homo sapiens, UniProt P35372). The series can be described thus: Inhibition of mu-type opioid receptor.
Sequence of Mu-type opioid receptor (P35372 whole entry): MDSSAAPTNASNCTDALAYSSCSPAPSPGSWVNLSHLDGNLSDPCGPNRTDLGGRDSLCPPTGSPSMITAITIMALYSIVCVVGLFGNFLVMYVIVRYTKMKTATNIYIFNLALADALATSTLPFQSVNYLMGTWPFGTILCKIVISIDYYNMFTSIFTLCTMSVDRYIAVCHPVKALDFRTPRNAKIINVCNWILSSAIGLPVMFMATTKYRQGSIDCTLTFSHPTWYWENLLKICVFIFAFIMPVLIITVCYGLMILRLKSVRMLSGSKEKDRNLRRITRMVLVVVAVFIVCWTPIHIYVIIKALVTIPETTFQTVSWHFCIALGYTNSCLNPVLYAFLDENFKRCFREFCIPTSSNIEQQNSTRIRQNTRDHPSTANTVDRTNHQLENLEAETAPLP
The target in series [9] is T1, Melanin-concentrating hormone receptor 1. Briefly: Antagonistic activity against MCH1R expressed on CHOK1 cells assessed as intracellular calcium mobilization by FLIPR. It is filed as functional, cell-based, CHO-K1. (In general: Calcium flux is commonly read through the fluorescence of an indicator in the cells.)
In series [10] the target is Histamine H3 receptor (Homo sapiens, UniProt Q9Y5N1). The series can be described thus: Inhibition of histamine H3 receptor.
Sequence of Histamine H3 receptor (Q9Y5N1 whole entry): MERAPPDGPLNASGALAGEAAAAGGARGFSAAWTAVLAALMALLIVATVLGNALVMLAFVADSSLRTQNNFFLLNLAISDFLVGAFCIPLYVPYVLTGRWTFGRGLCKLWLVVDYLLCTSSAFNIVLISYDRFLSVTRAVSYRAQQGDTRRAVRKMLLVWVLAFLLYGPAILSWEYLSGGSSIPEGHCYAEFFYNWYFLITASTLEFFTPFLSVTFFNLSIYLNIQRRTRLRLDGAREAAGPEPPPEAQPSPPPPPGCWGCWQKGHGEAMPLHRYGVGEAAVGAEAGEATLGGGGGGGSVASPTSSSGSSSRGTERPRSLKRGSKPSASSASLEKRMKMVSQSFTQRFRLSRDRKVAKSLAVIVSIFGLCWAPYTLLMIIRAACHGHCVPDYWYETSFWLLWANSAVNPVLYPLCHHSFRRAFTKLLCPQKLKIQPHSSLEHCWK
In series [11] the target is T2, Muscarinic acetylcholine receptor M1 (Homo sapiens, UniProt P11229).
T2 sequence (P11229 whole entry): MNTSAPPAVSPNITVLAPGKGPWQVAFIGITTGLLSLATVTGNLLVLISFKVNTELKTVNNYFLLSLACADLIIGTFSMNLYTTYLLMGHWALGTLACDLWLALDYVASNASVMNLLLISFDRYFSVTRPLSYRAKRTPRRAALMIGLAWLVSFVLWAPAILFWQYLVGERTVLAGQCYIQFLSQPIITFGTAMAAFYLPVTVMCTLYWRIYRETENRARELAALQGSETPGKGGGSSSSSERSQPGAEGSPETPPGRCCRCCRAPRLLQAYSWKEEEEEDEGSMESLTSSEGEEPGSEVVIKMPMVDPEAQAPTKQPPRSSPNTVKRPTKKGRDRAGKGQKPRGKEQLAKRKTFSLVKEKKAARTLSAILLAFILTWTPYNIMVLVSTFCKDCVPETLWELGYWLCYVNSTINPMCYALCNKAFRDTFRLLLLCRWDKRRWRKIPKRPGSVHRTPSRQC
The series can be described thus: Inhibition of muscarinic M1 receptor.

In series [12] the target is Histamine H1 receptor (Homo sapiens, UniProt P35367). Briefly: Inhibition of histamine H1 receptor.
Sequence of Histamine H1 receptor (P35367 whole entry): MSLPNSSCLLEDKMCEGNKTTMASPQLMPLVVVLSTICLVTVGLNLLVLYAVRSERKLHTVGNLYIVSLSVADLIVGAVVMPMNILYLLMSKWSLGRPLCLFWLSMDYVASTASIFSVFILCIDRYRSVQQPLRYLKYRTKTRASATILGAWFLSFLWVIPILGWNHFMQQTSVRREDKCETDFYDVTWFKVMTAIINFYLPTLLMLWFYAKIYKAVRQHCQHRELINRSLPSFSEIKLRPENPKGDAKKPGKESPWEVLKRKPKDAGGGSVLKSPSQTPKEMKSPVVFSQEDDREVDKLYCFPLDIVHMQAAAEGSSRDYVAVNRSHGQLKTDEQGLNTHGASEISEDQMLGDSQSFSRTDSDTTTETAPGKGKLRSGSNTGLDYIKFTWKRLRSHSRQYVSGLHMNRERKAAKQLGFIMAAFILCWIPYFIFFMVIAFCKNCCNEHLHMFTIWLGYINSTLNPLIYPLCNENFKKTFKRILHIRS
In series [13] the target is Voltage-gated inwardly rectifying potassium channel KCNH2 (Homo sapiens, UniProt Q12809). Briefly: Inhibition of human ERG potassium channel 1.
Sequence of Voltage-gated inwardly rectifying potassium channel KCNH2 (Q12809 whole entry): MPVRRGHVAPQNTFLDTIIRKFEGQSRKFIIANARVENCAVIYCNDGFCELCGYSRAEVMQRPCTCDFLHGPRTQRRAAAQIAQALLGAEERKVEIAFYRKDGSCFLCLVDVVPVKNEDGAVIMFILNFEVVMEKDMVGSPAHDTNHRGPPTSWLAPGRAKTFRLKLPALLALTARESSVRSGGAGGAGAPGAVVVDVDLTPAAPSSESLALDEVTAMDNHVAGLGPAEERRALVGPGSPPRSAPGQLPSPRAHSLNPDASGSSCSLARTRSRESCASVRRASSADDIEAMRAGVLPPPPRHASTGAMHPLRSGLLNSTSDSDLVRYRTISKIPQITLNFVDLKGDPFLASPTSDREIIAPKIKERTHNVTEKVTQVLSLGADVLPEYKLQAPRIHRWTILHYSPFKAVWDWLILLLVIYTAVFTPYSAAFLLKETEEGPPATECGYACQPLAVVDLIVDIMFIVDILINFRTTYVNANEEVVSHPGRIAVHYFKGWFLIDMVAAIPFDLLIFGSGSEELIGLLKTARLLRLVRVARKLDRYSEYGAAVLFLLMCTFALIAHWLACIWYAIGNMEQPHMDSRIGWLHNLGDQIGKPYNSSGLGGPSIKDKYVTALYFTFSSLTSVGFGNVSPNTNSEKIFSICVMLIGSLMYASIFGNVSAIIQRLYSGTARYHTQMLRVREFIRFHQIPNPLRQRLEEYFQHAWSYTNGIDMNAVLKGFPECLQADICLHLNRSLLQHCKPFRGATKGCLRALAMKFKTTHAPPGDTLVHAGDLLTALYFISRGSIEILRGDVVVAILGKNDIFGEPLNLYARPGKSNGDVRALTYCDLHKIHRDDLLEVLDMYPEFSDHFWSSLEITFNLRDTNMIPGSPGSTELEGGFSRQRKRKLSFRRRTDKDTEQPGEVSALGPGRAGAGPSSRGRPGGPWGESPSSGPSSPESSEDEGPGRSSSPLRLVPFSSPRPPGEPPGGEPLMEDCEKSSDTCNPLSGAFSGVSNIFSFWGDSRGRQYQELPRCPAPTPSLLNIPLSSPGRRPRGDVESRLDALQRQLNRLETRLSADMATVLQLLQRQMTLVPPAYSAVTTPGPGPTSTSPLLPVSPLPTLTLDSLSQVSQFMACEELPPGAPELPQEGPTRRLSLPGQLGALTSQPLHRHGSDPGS
Series [14] has as its target Histamine H4 receptor (Homo sapiens, UniProt Q9H3N8). The series can be described thus: Inhibition of histamine H4 receptor.
Series [15] in a line: Inhibition of adrenergic alpha1 receptor.

The structures appear in SMILES notation.

T1 sequence (Q99705 whole entry): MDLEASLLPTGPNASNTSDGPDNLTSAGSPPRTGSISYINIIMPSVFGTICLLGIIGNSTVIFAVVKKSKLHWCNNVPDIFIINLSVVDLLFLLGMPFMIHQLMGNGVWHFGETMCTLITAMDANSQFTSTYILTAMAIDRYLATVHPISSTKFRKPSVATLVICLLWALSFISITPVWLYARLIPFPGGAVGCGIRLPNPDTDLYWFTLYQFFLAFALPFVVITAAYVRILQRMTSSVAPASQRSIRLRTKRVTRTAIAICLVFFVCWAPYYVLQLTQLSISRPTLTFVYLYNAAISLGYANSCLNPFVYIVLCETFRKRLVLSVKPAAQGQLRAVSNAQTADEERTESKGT
Sequence of Histamine H4 receptor (Q9H3N8 whole entry): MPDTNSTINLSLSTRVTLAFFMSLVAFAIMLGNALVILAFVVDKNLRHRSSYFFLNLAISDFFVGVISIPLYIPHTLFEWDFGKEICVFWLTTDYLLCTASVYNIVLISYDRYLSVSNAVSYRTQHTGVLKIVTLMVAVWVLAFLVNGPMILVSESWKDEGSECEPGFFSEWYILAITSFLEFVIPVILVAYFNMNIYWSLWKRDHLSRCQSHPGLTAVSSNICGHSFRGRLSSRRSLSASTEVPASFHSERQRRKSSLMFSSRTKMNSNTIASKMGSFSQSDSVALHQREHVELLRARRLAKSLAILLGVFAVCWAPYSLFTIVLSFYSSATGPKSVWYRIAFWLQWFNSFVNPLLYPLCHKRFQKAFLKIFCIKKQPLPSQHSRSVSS
Sequence of Histamine H2 receptor (P25021 whole entry): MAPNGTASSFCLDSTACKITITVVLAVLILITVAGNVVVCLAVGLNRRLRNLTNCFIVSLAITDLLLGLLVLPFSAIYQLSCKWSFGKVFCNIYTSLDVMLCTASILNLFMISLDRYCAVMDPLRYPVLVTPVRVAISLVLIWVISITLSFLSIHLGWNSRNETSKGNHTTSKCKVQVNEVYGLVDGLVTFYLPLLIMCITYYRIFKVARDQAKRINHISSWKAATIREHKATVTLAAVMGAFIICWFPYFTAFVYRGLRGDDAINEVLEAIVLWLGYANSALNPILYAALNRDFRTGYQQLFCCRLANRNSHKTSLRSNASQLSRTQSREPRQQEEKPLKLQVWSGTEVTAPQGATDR

On to `CCN(CC)Cc1ccc(CCn2ccc(OCc3ccc(F)cc3)cc2=O)cc1`, for which the figures for the remaining at 30 min in series [1] and in series [2] were 54% and 26%, respectively.
Usually IC50 stands for the concentration that gives 50% inhibition. For the compound `O=c1cc(OCc2ccc(F)cc2)ccn1-c1ccc(CN2CCCC2)cc1`, the IC50 in series [3] was > 1000 nM.
In the case of `CCCN(Cc1ccc(CCn2ccc(OCc3ccc(F)cc3)cc2=O)cc1)C(C)C`, the remaining at 30 min in series [1] was found to be 4%; in series [2] it was 1%. In series [3], the 50% inhibitory concentration (IC50) came to 5.2 nM.
With `CCCN(CCOC)Cc1ccc(CCn2ccc(OCc3ccc(F)cc3)cc2=O)cc1`, the remaining at 30 min in [1] and in series [2] was 0% throughout. The IC50 in series [3] is 5.4 nM.
As for `CCCN(Cc1ccc(CCn2ccc(OCc3ccc(F)cc3)cc2=O)cc1)C1CCCC1`, the remaining at 30 min in series [1] and in series [2] was 1% throughout. In addition, the 50% inhibitory concentration (IC50) in series [3] is 3.5 nM.
Turning to `CCCN(Cc1ccc(CCn2ccc(OCc3ccc(F)cc3)cc2=O)cc1)CC(C)C`, the remaining at 30 min in series [1] and in [2] was 0% throughout. Besides, the concentration for half-maximal inhibition (IC50) in series [3] was 4.9 nM.
Turning to `CCCNCc1ccc(CCn2ccc(OCc3ccc(F)cc3)cc2=O)nc1`, the remaining at 30 min in series [1] worked out at 91%; in series [2] it was 93%. Further, the IC50 in series [4] is > 5000 nM; in series [5], > 5000 nM; in series [6] it was > 5000 nM; in [7], > 5000 nM; in [8], > 5000 nM; in [9], 27 nM. Also, the IC50 in series [10] was > 5000 nM; in [11], > 5000 nM; in series [12], > 5000 nM; in series [3], 7 nM; in [13], 5100 nM; in [14] it was > 5000 nM. The concentration for half-maximal inhibition (IC50) in series [15] is > 5000 nM.
With `O=c1cc(OCc2ccc(F)cc2)ccn1Cc1cccc(OCCCN2CCCC2)c1`, the IC50 in [3] is 30 nM.
Regarding `CCCN(CCC)Cc1ccc(CCn2ccc(OCc3ccc(F)cc3)cc2=O)cc1`, the remaining at 30 min in series [1] and in series [2] was 1% throughout. For the same compound, the IC50 in series [3] worked out at 3.3 nM.
On to `CCCN(CCF)Cc1ccc(CCn2ccc(OCc3ccc(F)cc3)cc2=O)cc1`, for which the remaining at 30 min in series [1] and in series [2] was 0% throughout. For the same compound, the IC50 in series [3] worked out at 11 nM.
As for `O=c1cc(OCc2ccc(F)cc2)ccn1CCc1ccc(N2CCCC2)cc1`, the half-maximal inhibitory concentration (IC50) in series [3] is > 1000 nM.
In the case of `CCCN(CC)Cc1ccc(CCn2ccc(OCc3ccc(F)cc3)cc2=O)cc1`, the remaining at 30 min in series [1] was 26%; in [2], 6%. Besides, in series [3], the half-maximal inhibitory concentration (IC50) stood at 4.4 nM.
Take `O=c1cc(OCc2ccc(F)cc2)ccn1-c1ccc(OCCN2CCCC2)cc1`: the IC50 in [3] is 5.6 nM.
In the case of `CCCN(C)Cc1ccc(CCn2ccc(OCc3ccc(F)cc3)cc2=O)cc1`, the remaining at 30 min in series [1] was 58%; in series [2] it was 22%. In series [3], the IC50 is 3.5 nM.
For `O=c1cc(OCc2ccc(F)cc2)ccn1CCc1ccc(CN2CCCC2)cc1`, in that order: 60%, 39% and 5 nM.
On to `CCCNCc1ccc(CCn2ccc(OCc3ccc(F)cc3)cc2=O)cc1`, for which the figures for the remaining at 30 min in series [1] and in [2] were 85% and 62%, respectively. In addition, the IC50 in series [4] is > 5000 nM; in [5], > 5000 nM; in series [6], > 5000 nM; in series [7], > 5000 nM; in series [8], > 5000 nM; in series [9], 20 nM. The IC50 in [10], in series [11], in series [12], in [14] and in series [15] was > 5000 nM each time.
For `CCCNCc1ccc(COn2ccc(OCc3ccc(F)cc3)cc2=O)cc1`, the results for the remaining at 30 min in series [1] and in [2] were 72% and 74%, respectively. For the same compound, in [3], the IC50 was determined as 34 nM.
For `CCCNCc1ccc(CCn2ccc(OCc3ccc(F)cc3)cc2=O)cn1` the same measures were 87%, 76% and 11 nM.
For `O=c1cc(OCc2ccc(F)cc2)ccn1Cc1cccc(OCCN2CCCC2)c1`, the IC50 in series [3] worked out at 29 nM.
Still for that read-out and setting: next, `O=c1cc(OCc2ccc(F)cc2)ccn1-c1cccc(OCCN2CCCC2)c1`: > 1000 nM.

Values taken from ChEMBL document CHEMBL1155318, “Discovery of novel phenethylpyridone derivatives as potent melanin-concentrating hormone 1 receptor antagonists” (Bioorg Med Chem Lett, 2009).
